Compound activity: PubChem, several laboratories
Most compounds without a hit are left out; they make up all but 4.4% or so of the library.
HTR2A ag = mouse Htr2a agonists via beta-arrestin recruitment, primary screen, cell-based, luminescence | 5-hydroxytryptamine receptor 2A (Mus musculus), P35363 | CHO-K1 mHTR2A beta-arrestin complementation; percent of 30 µM serotonin response | activation, % at 7.6 µM | hit rate 0.66% among 360,000 | AID 624169, 2012;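 active = activation above a run cutoff, the mean activation of all tested compounds plus 3 SD, cut at about 14% in these data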;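 note: 0% = plate median of compound wells and 100% = 30 µM serotonin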
AI-2 QS modul = Vibrio harveyi AI-2 quorum sensing modulators, primary screen, JMH597 strain, luminescence/OD600 ratio; Vibrio harveyi JMH597 AI-2 luminescence/OD600 ratio, 9 h; stronger effect = lower value; strain lacks LuxN and CqsS sensors; 0 = neutral-control median; activity change, % at 7.5 µM; hit rate 0.4% among 300,000; AID 2094, 2009; in the data active = activity change below about -75%, passing the limit was not always enough;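 note: luminescence divided by OD600 gain over 9 h not by final OD600 alone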
Tb MetRS inh = T. brucei MetRS inhibitors, primary screen, biochemical, luminescence. methionyl-tRNA synthetase (Trypanosoma brucei brucei). purified T. brucei MetRS, ATP depletion, Kinase-Glo luminescence. inhibition, % at 11.9 µM. hit rate 0.4% among 360,000. AID 624268, 2012;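 active = inhibition above a per-plate cutoff of the control wells' mean inhibition plus 3 SD, cut at about 5.5% in these data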;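 note: 0% = DMSO wells median and 100% = median of wells with control inhibitor compound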
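assay system = parasite MetRS enzyme | timing = 15 min preincubation, 2 h reaction, all 25 °C | evaluation = percent inhibition relative to median high and low control wells | medium = HEPES buffer containing pyrophosphatase, BSA, spermine, DTT | compound = single dose, 11.9 µM final nominal, 0.9% final DMSO | detection = Kinase-Glo luminescence, ATP depletion format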
AHR act = AHR activators, primary screen, cell-based, luminescence, luciferase reporter, human; activation, % at 5 µM; AID 2796, 2010; hit rate 2.5% among 320,000; AHR-responsive luciferase reporter cells; Aryl hydrocarbon receptor (Homo sapiens), P35869; in the data active = activation above about 47%;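 note: 0% = vehicle wells and 100% = reference agonist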
Target sequence (P35869 whole entry, looked up): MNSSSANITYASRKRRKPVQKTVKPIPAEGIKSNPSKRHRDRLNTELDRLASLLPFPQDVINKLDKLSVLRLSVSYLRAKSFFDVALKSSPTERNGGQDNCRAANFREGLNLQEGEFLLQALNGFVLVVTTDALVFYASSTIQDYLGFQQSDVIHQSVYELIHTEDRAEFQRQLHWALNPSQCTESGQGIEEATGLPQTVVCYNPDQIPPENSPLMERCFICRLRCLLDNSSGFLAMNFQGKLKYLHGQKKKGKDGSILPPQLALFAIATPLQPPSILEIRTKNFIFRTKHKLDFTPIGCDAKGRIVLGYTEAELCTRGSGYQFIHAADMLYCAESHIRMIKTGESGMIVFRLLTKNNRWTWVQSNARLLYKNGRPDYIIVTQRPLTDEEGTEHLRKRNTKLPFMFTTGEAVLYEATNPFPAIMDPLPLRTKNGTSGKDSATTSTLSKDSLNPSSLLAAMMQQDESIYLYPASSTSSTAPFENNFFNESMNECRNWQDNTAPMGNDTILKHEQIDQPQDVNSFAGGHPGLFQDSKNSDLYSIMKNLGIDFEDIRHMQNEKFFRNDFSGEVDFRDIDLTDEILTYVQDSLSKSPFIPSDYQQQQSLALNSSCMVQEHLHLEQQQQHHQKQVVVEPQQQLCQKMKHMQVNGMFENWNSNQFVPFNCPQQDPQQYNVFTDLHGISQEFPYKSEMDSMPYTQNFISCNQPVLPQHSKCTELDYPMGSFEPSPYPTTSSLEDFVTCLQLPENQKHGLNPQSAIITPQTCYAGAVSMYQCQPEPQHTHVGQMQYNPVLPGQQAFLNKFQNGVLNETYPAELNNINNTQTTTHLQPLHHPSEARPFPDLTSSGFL
MsrA inhibitor = bovine MsrA enzyme inhibitors, primary screen, biochemical, absorbance, HTS. AID 651718, 2012. hit rate 0.75% among 360,000. inhibition, % at 15.5 µM. purified bovine MsrA, absorbance read-out. Methionine sulfoxide reductase A (Bos taurus); in the data active = inhibition above about 4.5%;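 note: 0% = vehicle wells with enzyme and 100% = reference inhibitor wells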
bovine MsrA act = bovine MsrA enzyme activators, primary screen, biochemical, absorbance, HTS. activation, % at 10.6 µM. Methionine sulfoxide reductase A (Bos taurus). purified bovine MsrA, absorbance read-out. hit rate 0.3% among 360,000. AID 602163, 2012; in the data active = activation above about 7.5%;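 note: 0% = vehicle and 100% = reference activator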
AHR act cf = AHR activators, confirmation, cell-based, luminescence, luciferase reporter, human; shares compounds with AHR act; human cells, AHR-responsive luciferase reporter; activation, % at 9 µM; hit rate 87% among 2,300; AID 2845, 2010; in the data active = activation above about 49%;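 note: HepG2 hepatoma cells carrying a DRE-driven firefly luciferase reporter; 0% = vehicle wells and 100% = reference agonist wells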
PXR counter = human PXR activators, counter-screen for AHR activator project, cell-based, luciferase luminescence; cell-based PXR reporter; activation, % at 11.6 µM; AID 434939, 2010; hit rate 88% among 2,300; shares compounds with AHR act; in the data active = activation above about 11%;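 note: human hepatoma DPX-2 cells expressing full-length human PXR; 0% = DMSO and 100% = reference agonist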
The depositor's hits bear a star; . = not tested or not shown.

SMILES | HTR2A ag | AI-2 QS modul | Tb MetRS inh | AHR act | MsrA inhibitor | bovine MsrA act | AHR act cf | PXR counter
COC(=O)C1=C(C)N(Cc2ccc(C(F)(F)F)cc2)C(=NCC2CC2)NC1c1cccc(Cl)c1 (stereo not drawn) | . | . | . | . | -1 | . | . | .
N#C/C(=C1/CCCCCN1)c1nc2ccccc2s1 | -5 | 24 | 1 | 87* | 2 | -2 | 122* | 56*
CCC(=O)c1ccc(OCC(=O)OCC(=O)NCC2CCCO2)cc1 (stereo not drawn) | 3 | 0 | 0 | -2 | 0 | -13 | . | .
Cc1ccc(N(CC(=O)NC(C)(C)C)C(=O)CCC(=O)Nc2ccccn2)cc1 | 5 | . | 0 | . | 0 | -5 | . | .
Cc1c(C(=O)O/N=C(\N)c2ccccn2)cccc1[N+](=O)[O-] | 2 | 11 | -1 | 97* | 0 | -2 | 92* | 12*
O=C(Cc1c[nH]c2ccccc12)Nc1nnc(C2CC2)s1 | 3 | 23 | 0 | 91* | -1 | -1 | 90* | 20*
CN(C)c1ccc(Nc2ncnc3ccc(Br)cc23)cc1 | -4 | 13 | 0 | 92* | 1 | -1 | 47 | 10
CN1CCN(CC(=O)Nc2c(C(=O)c3ccccc3)oc3ccccc23)CC1 | 0 | 1 | 0 | 79* | 1 | -3 | 61* | 20*
O=C(N/N=C/c1ccccc1C(=O)O)c1cccc(S(=O)(=O)N2CCCCC2)c1 | 6 | . | 0 | 2 | 1 | -3 | . | .
CCOC(=O)c1sc(Nc2nc3c(OC)cccc3s2)nc1C | 4 | -1 | -1 | 84* | 2 | -1 | 127* | 72*
O=c1c[n+]([O-])c2ccccc2n1OCc1c(F)cccc1F | 4 | 0 | 0 | 80* | 3 | -2 | 92* | 43*
CC(=O)N1CCN(c2ccc(N3CCN(C(C)=O)[C@H](C)C3)c(C)c2)[C@H](C)C1 | . | . | . | . | 1 | . | . | .
Cc1csc(NC(=O)c2oc3ccccc3c2C)n1 | 1 | 16 | 0 | 83* | 2 | -3 | 136* | 27*
COCCNC(=O)c1cc2c(-c3ccccc3F)nn(C)c2s1 | -5 | 4 | 0 | 98* | 0 | -2 | 122* | 24*
CC(=O)Oc1ccc(C(=O)N2c3ccccc3NC(=O)C2C)cc1 (stereo not drawn) | 6 | 10 | -2 | 0 | 1 | -13 | . | .
COc1cc2[nH]c(C(=O)N(C)Cc3ccccc3)cc2c(OC)c1OC | 1 | -9 | -1 | 7 | 1 | 1 | . | .
NS(=O)(=O)c1ccc(CNC(=O)c2ccc3c(c2)OCO3)cc1 | 0 | . | 0 | 2 | 2 | -2 | . | .
O=C(N=C1c2ccccc2CN1c1ccc(F)c(Cl)c1)c1cccnc1Cl | . | 5 | . | 123* | 0 | . | 113* | 158*
CN=c1scc(C)n1/N=C/c1cc(Br)c(O)c(Br)c1 | 3 | 3 | 0 | 118* | 2 | -4 | 110* | 14*
COc1ccc(OCC(=O)Nc2nc3ccccc3[nH]2)cc1 | 1 | 15 | 0 | 11 | 0 | 0 | . | .
CCCCCCn1cc(CN2CC(N3CCSCC3)CS2(=O)=O)nn1 (stereo not drawn) | 0 | . | 0 | . | 0 | -3 | . | .
CCNC(=S)/N=C(/Nc1ccccc1)Nc1nc(C)cc(C)n1 | -6 | 22 | -1 | 80* | 0 | 0 | 113* | 64*
O=C(CCc1ccccc1)Nc1ccc2c(c1)OCO2 | 6 | -69 | 0 | 41 | 2 | -6 | . | .
O=C(CN1C(=O)S/C(=C\c2ccccc2F)C1=O)NC1C=CS(=O)(=O)C1 (stereo not drawn) | -2 | 0 | 0 | 0 | 2 | -2 | . | .
COC(=O)C1=C(C)N(Cc2cccc(C(F)(F)F)c2)C(=NCc2cc(OC)c(OC)c(OC)c2)NC1c1cccc(Cl)c1 (stereo not drawn) | . | . | . | . | 0 | . | . | .
SMILES | HTR2A ag | AI-2 QS modul | Tb MetRS inh | AHR act | MsrA inhibitor | bovine MsrA act | AHR act cf | PXR counter
COc1cc2ncnc(NCCCN3CCOCC3)c2cc1OC | 0 | 6 | 0 | 0 | 0 | -3 | . | .
NC(=N\N=Cc1ccccc1)/C(N)=N/N=Cc1ccccc1 | -6 | . | 0 | . | 2 | -2 | . | .
Cc1cc(C)nc(NC(=O)c2cc(-c3ccc4c(c3)OCO4)nc3ccccc23)c1 | -6 | 8 | -1 | 89* | 1 | -2 | 78* | 44*
Cc1ccccc1Nc1nc(Cl)nc(NC(C)(C)C)n1 | -2 | . | 0 | . | 1 | 0 | . | .
CCOC(=O)CSc1c(-c2ccc(Cl)cc2)[nH]c2ccccc12 | 2 | 56 | 0 | 93* | 0 | -3 | 61* | 9
O=C(COc1ccc(Cl)cc1)Nc1ccc(C(=O)O)cc1NC(=O)COc1ccc(Cl)cc1 | 1 | 4 | 0 | 0 | -2 | -3 | . | .
O=C(NNC(=O)c1sccc1-n1cccc1)c1ccc(Cl)cc1 | -3 | 15 | -2 | 90* | 1 | -12 | 100* | 28*
CC(C)=NNc1nc(-c2ccccc2)cs1 | -1 | 9 | 0 | 102* | -1 | -3 | 107* | 15*
CCc1ccc(NC(=O)c2ccc3nc(N)sc3c2)cc1 | -4 | -17 | -1 | 99* | 1 | -4 | 51* | 18*
O=C1c2ccccc2NC(c2ccc(Br)s2)N1O (stereo not drawn) | . | 71 | . | 80* | 0 | . | 81* | 25*
CCc1ccc2oc(-c3cc(N=Cc4cccc(OC)c4O)ccc3O)nc2c1 | . | 12 | . | 125* | . | . | 113* | 9
O=C(/C=C/[C@H]1O[C@@H](n2ccc(=O)[nH]c2=O)[C@H](O)[C@@H]1O)NCc1ccc2c(c1)OCO2 | -1 | . | -1 | . | 0 | -3 | . | .
O=c1[nH]cc(S(=O)(=O)NCc2ccccc2)c(=O)[nH]1 | 0 | 21 | 1 | 4 | -1 | -2 | . | .
C[C@@]12CCC3[C@@](CCC4[C@@]3(C)CCC[C@@]4(C)C(=O)NC3CCCCC3)(CC1=O)C2 (stereo partly drawn) | 4 | . | 0 | -2 | 0 | -3 | . | .
